Bioassay records (PubChem)
Only some compounds are listed: those with a hit (about 5.6% of all), similar ones and a draw of the others.
GRIN3A LBD mod = modulators (binders) of human NR3A ligand-binding domain; NR3A LBD differential scanning fluorimetry, Tm shift; 0% = protein alone, 100% = glycine-bound protein; Tm shift relative to glycine control, % at 25 µM; 2.5% of 340,000 active; AID 1259313;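 active means melting temperature shift of at least 10% of the positive control shift, at one fixed dose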
XBP1 UPR activ = adaptive UPR (XBP1) activation; 0.33% of 330,000 active; activation, % at 20 µM; CHO-XBP1 luciferase reporter, IRE1-XBP1 UPR activation, luminescence; percent of tunicamycin response, DMSO as zero;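 active means versus positive control, 20 µM dose yields 30% or more activation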;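 further: 100% = tunicamycin at 10 µg/mL and 0% = DMSO only wells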
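assay system = CHO-XBP1 luciferase reporter cells | amount = 1000 cells/well | buffer or medium = F12 plus 10% FBS | compound dosing = single point, 20 µM final compound, 1% DMSO | incubation = 16-18 h cell attachment at 37 °C, then 6 h compound exposure | detection = Steady-Glo luminescence read | controls = tunicamycin 10 µg/mL and vehicle-only wells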
CHOP UPR activ = apoptotic UPR (CHOP) activation. AID 449763. activation, % at 10 µM. CHO-CHOP luciferase reporter, luminescence; percent of tunicamycin response over DMSO baseline. 0.34% of 330,000 active;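 active means at 10 µM dose, activation of 40% or more, normalized to positive control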;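 further: 100% = tunicamycin at 10 µg/mL and 0% = DMSO alone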
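System: CHO-CHOP luciferase reporter cell line | Buffer or medium: F12 medium containing 10% fetal bovine serum | Doses: One dose, 10 µM in 0.5% DMSO | Times: 6 h compound exposure at 37 °C after overnight seeding | Signal: Luciferase luminescence | Read-out: % activation vs tunicamycin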
aDG glyco act = alpha-DG glycosylation activation; Pro5-aDG cells, alpha-DG glycosylation AlphaScreen (IIH6); 0% Pro5, 100% B10-LARGE cell signal; activation, % at 10 µM; 0.22% of 360,000 active; AID 624168;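 active means activation of at least 8% versus controls, or a plate z-score of at least 8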;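 further: Pro5 are CHO cells carrying HIG-tagged alpha-DG that lacks glycosylation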
CHOP inhibitor = blocks CHOP induction under ER stress; CHO-K1 CHOP-promoter luciferase, tunicamycin-induced, 15-18 h; inhibition, % at 10 µM; 3.8% of 220,000 active;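 active means compounds that reduced the stress-induced luciferase reporter signal by more than about 70% of percent inhibition, limit read from the data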;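 further: 0% = tunicamycin plus vehicle and 100% = wells without tunicamycin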
MPTP block = blocks calcium-induced mitochondrial swelling; isolated mouse mitochondria, Ca2+ swelling absorbance, 30 min; inhibition, % at 10 µM; 1.4% of 360,000 active;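 active means inhibition of 50% or more, scaled per plate between neutral and stimulator controls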;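 further: 0% = DMSO wells given calcium and 100% = 1 mM EGTA wells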
Starred values were filed as active, the others as inactive; . = not tested or not shown.

SMILES	GRIN3A LBD mod	XBP1 UPR activ	CHOP UPR activ	aDG glyco act	CHOP inhibitor	MPTP block
CCCCn1c(N)c(N(CC(C)C)C(=O)CCN2C(=O)C3CC=CCC3C2=O)c(=O)[nH]c1=O (centres undefined)	.	.	.	0.0	.	0.0
CN(C)CCNC(=O)CCn1nc(-c2ccc(Cl)cc2)ccc1=O	3.3	0.8	0.7	0.0	.	-0.2
COc1cc(CN2CCN(c3cccc(C)c3C)CC2)cc(Br)c1O	-4.2	-1.8	0.4	0.4	90.6*	-1.5
Fc1cccc2sc(Nc3nc4ccccc4s3)nc12	27.6*	3.4	4.8	-0.1	84.8*	39.3
CC(C)CCNC(=O)c1cc2c(=O)n3ccccc3nc2s1	1.9	10.2	2.5	0.2	.	0.0
c1ccc(-c2ncc3c(ccc4ccccc43)n2)cc1	-2.4	-4.8	-6.7	0.1	80.0*	4.4
O=C(NC(=S)NC1CCCC1)c1ccccc1Br	-1.0	4.1	3.6	0.1	82.5*	-1.4
Cn1cccc1Cc1nnc(SCC(=O)Nc2cccc(Cl)c2)n1-c1ccc(F)cc1	-11.7	-0.5	-0.3	0.2	75.0*	1.7
COc1ccc2cc(C(=O)/C=C/c3cc(OC)c(O)c(OC)c3)ccc2c1	8.9	11.6	5.3	-0.1	.	2.2
Cc1sc2ncnc(N3CCC(C(=O)Nc4nnc(CC(C)C)s4)CC3)c2c1C	1.2	-3.9	-1.4	0.6	.	1.7
O=C(CSc1nc2ccccc2c(=O)n1-c1ccc(Cl)cc1)c1ccco1	-10.8	3.4	-0.6	-0.3	74.0*	1.3
O=c1oc2ccccc2c(O)c1/C=C1\C=Nc2ccccc21	-2.1	-2.8	0.9	-0.1	-2.2	2.3
C[C@H](CO)N1C[C@H](C)[C@@H](CN(C)S(=O)(=O)c2cn(C)cn2)Oc2c(NS(=O)(=O)c3cn(C)cn3)cccc2C1=O	-0.1	-1.9	-0.4	0.1	.	-1.0
COc1ccc(/C=N/NC(=O)c2[nH]nc3c2CCc2ccccc2-3)cc1OC	33.6*	19.6	1.5	-0.7	-10.2	3.0
O=[N+]([O-])c1ccc(-c2cnc(SCc3ccccc3Cl)[nH]2)cc1	13.1*	1.8	3.6	0.1	36.0	36.9
Cc1ccc2c(c1)C(=O)C(=O)N2CCCOc1ccccc1C	1.1	25.2	4.0	0.2	62.5	-0.1
C[C@@H](NC(=O)c1[nH]cnc1C(=O)Nc1cccc(Cl)c1)c1ccccc1	25.7*	-1.7	0.8	0.4	.	2.9
Cc1cccc(Nc2nc(-c3cccs3)cs2)n1	-5.6	2.6	0.2	-0.2	21.1	1.2
COc1ccc(C(=O)N/N=C\C(C)=C\c2ccccc2)cc1OC	0.9	0.1	2.4	-0.3	.	1.2
COc1ccc(CCNC(=O)C2CC(c3cc(C(F)(F)F)cc(C(F)(F)F)c3)=NO2)cc1 (centres undefined)	-5.7	-0.6	-0.9	0.0	33.2	-1.7
Cc1cc(C(=O)COC(=O)CNC(=O)c2ccccc2)c(C)n1CC1CCCO1 (centres undefined)	-1.6	-6.3	-7.0	0.0	90.1*	1.3
COCCNC(=S)N/N=C(\C)c1cccc(OC)c1	3.3	0.8	1.5	0.1	23.3	0.6
O=C(N/N=C/C=C/c1ccccc1)c1ccncc1	25.2*	0.3	1.4	0.5	13.5	1.4
O=C(COc1ccc(Br)cc1)Nc1ccccc1N1CCCC1	-1.8	-2.2	-0.3	-0.2	70.2*	5.0
CCOc1ccc(OCCSc2nnnn2C2CCCCC2)cc1	9.4	-0.8	-0.4	0.3	79.8*	0.8
C=CCONC(=O)c1cc(OCC(F)(F)F)ccc1OCC(F)(F)F	-1.7	0.8	-2.1	0.2	71.2*	1.5
Cc1cc(NC(=O)Nc2cccc(Cl)c2)no1	.	.	.	-0.3	.	17.4
C=CCn1c(O)c(/C=C2\C=NN=C2c2ccccc2)sc1=S	12.0*	2.2	-0.3	-0.1	9.2	12.4
N#CCSc1nc2c(cc1C#N)CCCC2	0.4	2.1	-1.0	-0.2	-15.4	-0.3
CC(C)OP(=O)(OC(C)C)C1(NS(=O)(=O)c2ccc(Cl)cc2)C=C(Cl)C(=O)C(Cl)=C1	-4.1	2.5	1.5	-0.2	.	4.6
